In ChEMBL document CHEMBL4837218, “Synthesis and in vitro antitumour activity of 4(R)-methyl-3-O-phosphonomethyl-α-l-threose nucleosides” (Eur J Med Chem, 2021) one finds IC50, Activity and inhibition data, which are given here for one compound.

For one assay, the system named is MGC-803. Nature of the assay: Anticancer activity against human MGC-803 cells assessed as inhibition of cell growth measured after 72 hrs by MTT assay. It is filed as functional, cell-based. The note with it: MGC-803, 72 h. The gist of the method: (§1)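 Cells seeded at 3000 exponentially growing cells/well and incubated 12 h at 37 °C. Medium then replaced with fresh medium containing graded compound concentrations for 72 h; 5-FU positive control. MTT (5 mg/mL solution) added for 4 h, formazan dissolved in DMSO, absorbance read at 570 nm (reference 630 nm). Relative percentage inhibition of viable cells calculated; IC50 reported as mean ± standard deviation.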
Background: Tetrazolium dyes change colour on reduction, which living cells bring about.

The next assay concerns A549. Briefly: Antiproliferative activity against human A549 cells assessed as cell growth inhibition measured after 72 hrs by MTT assay. The settings on record: A549, 72 h. It is filed as functional, cell-based. Put shortly: as §1
Another assay relates to GES1. Briefly: Antiproliferative activity against human GES1 cells assessed as growth inhibition measured after 72 hrs by MTT assay. The settings on record: GES1, 72 h. It counts as functional, cell-based. The gist of the method:
as §1

The test system of assay [1] is MCF7. Briefly: Antiproliferative activity against human MCF7 cells assessed as reduction in cell viability at 0.06 to 16 uM measured after 24 to 72 hrs by MTT assay. The settings on record: dose 0.06-16 µM, time 24-72 hrs. It is filed as functional, cell-based. Put shortly: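 MTT viability time course on the breast cancer cells with increasing compound concentrations for 24, 48 and 72 h. Cells seeded at 3000/well and allowed 12 h before treatment. MTT (5 mg/mL solution) applied for 4 h, crystals dissolved in DMSO, absorbance read at 570/630 nm. Viability expressed relative to untreated cells.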

Assay [2] deals with MCF7. Briefly: Cell cycle arrest in human MCF7 cells assessed as accumulation at S phase at 1 uM measured after 48 hrs by propidium iodide staining based flow cytometry (reference value: 25.34 %). It is filed as functional. (In general: In flow cytometry, cells or beads pass a laser one at a time.)
For assay [3], the system named is MDA-MB-231. Nature of the assay: Cell cycle arrest in human MDA-MB-231 cells assessed as accumulation at S phase at 3 uM measured after 48 hrs by propidium iodide staining based flow cytometry (reference value: 35.54 %). It is filed as functional.
Assay [4] has as its system MDA-MB-231. Nature of the assay: Cell cycle arrest in human MDA-MB-231 cells assessed as accumulation at G2/M phase at 6 uM measured after 48 hrs by propidium iodide staining based flow cytometry (reference value: 15.46 %). It counts as functional.
The test system of assay [5] is MDA-MB-231. Briefly: Induction of mitochondrial membrane potential loss in human MDA-MB-231 cells assessed as red fluorescence intensity at 3 uM measured after 48 hrs by JC1 staining-based flow cytometry analysis (reference value: 99.2 %). It counts as functional.
For assay [6], the system named is MDA-MB-231. Briefly: Induction of mitochondrial membrane potential loss in human MDA-MB-231 cells assessed as green fluorescence intensity at 3 uM measured after 48 hrs by JC1 staining-based flow cytometry analysis (reference value: 0.8 %). It counts as functional.
In assay [7] the test system is MDA-MB-231. Briefly: Induction of mitochondrial membrane potential loss in human MDA-MB-231 cells assessed as green fluorescence intensity at 6 uM measured after 48 hrs by JC1 staining-based flow cytometry analysis (reference value: 0.8 %). It is filed as functional.
In assay [8] the test system is MCF7. Nature of the assay: Induction of DNA damage in human MCF7 cells assessed as increase in Chk2 protein expression at 1 to 4 uM measured after 48 hrs by western blot analysis. It counts as functional, cell-based. The note with it: dose 1-4 µM. The gist of the method: (§2)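 Cells exposed to graded concentrations for 48 h, then proteins extracted. Run on SDS-PAGE (5–15% gels) and transferred to nitrocellulose. Blocked 2 h in 5% nonfat milk in PBS/0.1% Tween 20, primary antibody overnight at 4 °C, biotin-conjugated secondary 1 h. Visualized on X-ray film with densitometric quantitation; three independent experiments.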
For orientation: In western blotting, separated proteins are transferred to a membrane and probed.

In assay [9] the test system is MCF7. Nature of the assay: Induction of G2/M phase cell cycle arrest in human MCF7 cells assessed as decrease in p-cdc2 protein expression at 1 to 4 uM measured after 48 hrs by western blot analysis. It is filed as functional, cell-based. The note with it: dose 1-4 µM. Put shortly: as §2
Assay [10] relates to MDA-MB-231. Nature of the assay: Induction of DNA damage in human MDA-MB-231 cells assessed as increase in Chk2 phosphorylation at Thr68 residue at 3 to 9 uM measured after 48 hrs by western blot analysis. It counts as functional, cell-based. The note with it: dose 3-9 µM. The gist of the method:
as §2

The test system of assay [11] is MDA-MB-231. Briefly: Induction of DNA damage in human MDA-MB-231 cells assessed as increase in Chk2 protein expression at 3 to 9 uM measured after 48 hrs by western blot analysis. It counts as functional, cell-based. The settings on record: dose 3-9 µM. Put shortly: as §2
In assay [12] the test system is MDA-MB-231. Nature of the assay: Induction of G2/M phase cell cycle arrest in human MDA-MB-231 cells assessed as decrease in p-cdc2 protein expression at 3 to 9 uM measured after 48 hrs by western blot analysis. It is filed as functional, cell-based. The note with it: dose 3-9 µM. Put shortly:
as §2

Assay [13] concerns MCF7. Nature of the assay: Induction of apoptosis in human MCF7 cells assessed as increase in Bad protein expression at 1 to 4 uM measured after 48 hrs by western blot analysis. It is filed as functional, cell-based. The note with it: dose 1-4 µM. Put shortly: (§3)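 MCF-7 and MDA-MB-231 breast cancer cells treated 48 h with a concentration series, then lysed for protein. SDS-PAGE on 5–15% gels, transfer to nitrocellulose. Blocked 2 h in 5% nonfat milk/PBS-0.1% Tween 20, primary antibodies overnight at 4 °C, biotin-conjugated secondary 1 h. X-ray film detection with densitometric quantification.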

For assay [14], the system named is MDA-MB-231. Briefly: Induction of apoptosis in human MDA-MB-231 cells assessed as increase in Bax to Bcl2 ratio at 3 to 9 uM measured after 48 hrs by western blot analysis. It counts as functional, cell-based. The note with it: dose 3-9 µM. The gist of the method:
as §3

The test system of assay [15] is MDA-MB-231. Briefly: Inhibition of PI3K/AKT signalling pathway in human MDA-MB-231 cells assessed as downregulation of 85ap-PI3K expression at 3 to 9 uM measured after 48 hrs by Western blot analysis. It counts as cell-based. The note with it: dose 3-9 µM. Put shortly: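 After 48 h exposure to compound at several concentrations, cells collected and proteins extracted. SDS-PAGE on 5–15% gels, transfer to nitrocellulose, blocking 2 h in 5% nonfat milk in PBS/0.1% Tween 20, primary antibodies overnight at 4 °C, biotin-conjugated secondary 1 h. Detection on X-ray film; band densitometry.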

Assay [16] concerns MDA-MB-231. Briefly: Induction of G2/M phase cell cycle arrest in human MDA-MB-231 cells assessed as downregulation of p-cdc2 protein expression at 9 uM measured after 48 hrs in presence of cdc25c inhibitor, NSC663284 by western blot analysis. It is filed as functional, cell-based.
The subject of assay [17] is MCF7. Briefly: Induction of apoptosis in human MCF7 cells assessed as increase in cleaved caspase 9 protein expression at 4 uM measured after 48 hrs in presence of cdc25c inhibitor, NSC663284 by western blot analysis. It counts as functional, cell-based. The gist of the method: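 Four arms per cell line: untreated, test compound, 0.3 µM NSC663284 alone, and combination. Proteins harvested after 48 h and resolved by SDS-PAGE on 5–15% gels, transferred to nitrocellulose. Blocked 2 h in milk/PBS-Tween, primary antibodies overnight at 4 °C, biotin-conjugated secondary. Read on X-ray film with densitometry.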

Each structure is given as a SMILES string. Activity calls are given as the source filed them. The rule behind the calls is not given here.

`C[C@H]1O[C@@H](n2cnc3c(N)nc(F)nc32)[C@H](O)[C@H]1OCP(=O)([O-])[O-].[Na+].[Na+]`: the IC50 – broadly, the concentration at which inhibition is half-maximal – was determined as 6.18 µM in the assay with MGC-803, 3.48 µM in the assay on A549 and 5.09 µM in the assay on GES1. Also, the outcome with MCF7 [1], in the assay with MCF7 [8], in the assay with MCF7 [9], in the assay with MDA-MB-231 [10], with MDA-MB-231 [11] and in the assay with MDA-MB-231 [12] was Active. In addition, the outcome with MCF7 [13] and in the assay with MDA-MB-231 [14] was Active. Further, the Activity amounted to 18.63% with MCF7 [2]; 34.82% in the assay with MDA-MB-231 [3]; 28.54% with MDA-MB-231 [4]; 98.6% in the assay with MDA-MB-231 [5]; 1.4% in the assay on MDA-MB-231 [6]; 36.2% in the assay on MDA-MB-231 [7]. In addition, the inhibition result with MDA-MB-231 [15] is “Active”. In addition, the outcome in the assay with MDA-MB-231 [16] and with MCF7 [17] was inactive.
